# Source: PubChem BioAssay (Broad Institute)
# The list is not random: actives were taken first. Their share in the collection is about 3%.
# CASP6 VEID inh: human caspase-6 inhibitors, primary screen, biochemical, VEID-R110 fluorescence, single point, set 2; purified caspase-6, Z-VEID-R110 cleavage fluorescence; inhibition, % at 12.5 µM; 350,000 compounds, 0.53% hits; AID 686996, 2013;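 active = mean inhibition across replicates at least about 35%, with every replicate also reaching that limit, limit read from the data; inconclusive = only one of the two criteria met; inactive = neither criterion met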;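 note: 0% = median of neutral control wells and 100% = no fluorescence left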
# Target sequence (P55212 24-179 limits assumed): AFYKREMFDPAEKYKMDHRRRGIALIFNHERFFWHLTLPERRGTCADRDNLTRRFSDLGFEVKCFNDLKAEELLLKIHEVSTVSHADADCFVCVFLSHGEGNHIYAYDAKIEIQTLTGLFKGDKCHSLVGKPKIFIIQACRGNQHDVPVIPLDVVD
# Target sequence (P55212 194-293 limits assumed): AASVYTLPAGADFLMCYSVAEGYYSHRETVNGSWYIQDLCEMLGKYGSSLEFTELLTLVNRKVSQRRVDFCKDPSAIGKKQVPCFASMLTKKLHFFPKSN
# NSD2 inh: NSD2 histone methyltransferase inhibitors, primary screen, biochemical, AlphaScreen, single concentration, set 2; Histone-lysine N-methyltransferase NSD2 (Homo sapiens), O96028; NSD2 peptide methylation, 120 min; inhibition, % at 12.5 µM; 310,000 compounds, 0.54% hits; AID 743445, 2014; in the data active = inhibition above about 50%
# Wnt bcat act: Wnt/beta-catenin pathway activators, primary screen, cell-based, plate reader, single point; Wnt/beta-catenin reporter cell assay, activator; activation, % at 9.35 µM; 300,000 compounds, 1.2% hits; AID 743398, 2014; in the data active = activation above about 30%, passing the limit was not always enough; inconclusive = no clear call, values can overlap the other calls;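 note: 0% = neutral control wells and 100% = positive control wells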
# esBAF inh: Bmi1 luciferase reporter increase in mESCs, primary screen, esBAF inhibitor project, mouse ES cells, Bmi1 luciferase knock-in, single point; 24 h; 100% = twice the neutral-well signal; 350,000 compounds, 2% hits; reporter increase, % at 12.5 µM; in the data active = activation above about 40%; inconclusive = no clear call, values can overlap the other calls;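 note: 0% = median of the plate's neutral control wells and 100% = double that signal; a rise in the Bmi1 reporter signal indicates esBAF inhibition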
# MITF act: activators of MITF-driven TRPM1 promoter reporter, primary screen, cell-based, SK-MEL-5, luciferase, single point; SK-MEL-5 TRPM1-promoter luciferase, 24 h; % of positive control, neutral wells = 0; activation, % at 12.5 µM; 300,000 compounds, 0.75% hits;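 active = mean activation of at least 80% with every replicate also reaching 80%; inconclusive = mean reaches 80% but some replicate falls short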;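 note: 0% = neutral control wells and 100% = parthenolide positive control wells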
# XiGFP reactiv: activators of inactive X chromosome reactivation, primary screen, imaging, XiGFP fibroblasts, GFP high-content imaging, set 2. XiGFP mouse fibroblasts, % GFP-positive cells imaging, 3 d; cells co-treated with 5-aza-dC sensitizer; scaled so ellipticine positive control = 100%. activation, % at 7.58 µM. 360,000 compounds, 0.055% hits;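 active = mean normalized replicate activation at least 10% and every replicate at or above 10%; inconclusive = only one of the two criteria met; inactive = mean below 10% and not all replicates reach 10%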;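 note: 0% = median of on-plate neutral control wells and 100% = ellipticine 6 µM median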
#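 System: SV40-immortalized XiGFP fibroblast cells, line 68-5-11 / Incubation: 3-day compound exposure, then 15 min fixation at room temperature / Compound: single concentration per compound, delivered by pin transfer / Buffer or medium: DMEM plus 5-aza-dC sensitizer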
# * marks the source's active call; other numbers are inactive results; ? = inconclusive; / = not tested or not shown.
SMILES,CASP6 VEID inh,NSD2 inh,Wnt bcat act,esBAF inh,MITF act,XiGFP reactiv
COc1ccc(-c2cc3ccccc3[nH]2)cc1,24,/,54*,39,?,0
O=C(Cc1ccncc1)NCC[C@H]1CC[C@H](NC(=O)C2CCOCC2)[C@@H](CO)O1,-3,/,/,-5,/,0
COc1ccc(CNC(=O)COC(=O)c2c(NC(C)=O)sc(C)c2C)cc1OC,3,-3,46*,1,/,0
O=[N+]([O-])c1ccc(O)c2ncccc12,63*,/,-3,19,-45,1
Cc1ccccc1NC(=O)C1Cc2ccccc2CN1C(=O)c1ccco1 (centres undefined),6,3,10,55*,30,/
Nc1ccc(C(=O)N/N=C/c2cn(Cc3ccccc3F)c3ccccc23)cc1,2,-3,-2,3,-6,0
O=C(N[C@@H]1CC[C@H](CCNC(=O)C2CCCC2)O[C@H]1CO)c1ccccn1,1,/,/,-1,/,0
Clc1ccc(-c2nnc(-c3cccnc3)o2)cc1,-2,-3,9,47*,/,0
O=C(Nc1cccc(Cl)c1)c1ccc2ncsc2c1,2,-3,17,48*,46,0
Cc1[nH]cnc1CN1CCc2c(c3ccccc3n2C)C1=O,81*,/,3,-1,1,0
CCOc1ccc(NC(=O)c2ccccc2OCC(=O)c2ccccc2)cc1,/,0,/,44*,/,/
O=C1N[C@H](Cc2ccccc2)COCc2cn(nn2)CC[C@H]1Cc1ccccc1,-4,/,/,/,/,0
CCOC(=O)C1=C(O)/C(=C/c2ccc(-c3ccccc3C(=O)O)o2)SC1=Nc1ccc(OC)cc1,/,13,/,-7,/,/
CC(C)NC(=O)c1cc2c(=O)n3ccccc3nc2s1,-1,1,4,5,-11,0
Cc1ccc(NC(=O)c2ccc(F)cc2F)cc1,0,/,46*,-51,60,0
CCNC(=O)c1ccc(NC(=O)CC2SC(N3CCCCC3)=NC2=O)cc1 (centres undefined),1,/,1,-1,-5,0
Clc1cc(Cl)c2nc(N3CCOCC3)sc2c1,/,-6,42*,61*,/,/
Cc1ccc(C(=O)/C=C/c2ccc(-c3ccc(C)cc3)o2)cc1,/,5,-3,/,0,0
C[C@H](CO)N1C[C@H](C)[C@H](CN(C)S(=O)(=O)c2ccc(C#N)cc2)Oc2ncc(C#CCN(C)C)cc2C1=O,2,/,/,1,/,-1
CC(C)CC(=O)Nc1ccc2oc(-c3ccncc3)nc2c1,/,-3,16,67*,69,/
COc1ccc(C(=O)N2CCN(c3ccc(F)cc3)CC2)cc1S(=O)(=O)NC1CC1,-13,-2,25,50*,41,0
Cn1c(-c2cc3ccc(OC(=O)C(C)(C)C)cc3oc2=O)nc2ccccc21,/,-3,34*,22,54,/
C[C@H](CO)N1C[C@H](C)[C@H](CN(C)C(=O)Nc2ccccc2)Oc2ccc(NC(=O)Nc3ccc(C(F)(F)F)cc3)cc2C1=O,-2,/,/,2,/,-1
C[C@@H]1CN([C@@H](C)CO)C(=O)c2cc(-c3cccc(C#N)c3)cnc2O[C@@H]1CN(C)C(=O)C1CCC1,-3,/,/,-3,/,0
O=C(C[C@@H]1C[C@H]2c3cc(NC(=O)C4CCOCC4)ccc3O[C@H]2[C@H](CO)O1)NCc1ccc(Oc2ccccc2)cc1,0,/,/,-1,/,0
SMILES,CASP6 VEID inh,NSD2 inh,Wnt bcat act,esBAF inh,MITF act,XiGFP reactiv
CO[C@H]1CN(C)C(=O)c2ccc(NC(=O)NC(C)C)cc2OC[C@@H](C)N(Cc2cncnc2)C[C@@H]1C,/,/,/,2,/,0
O=C(c1cccs1)n1cc(C(=S)N2CCOCC2)c2ccccc21,/,11,50*,-8,-10,/
N#Cc1cnn2c(N)c(-c3ccc(Cl)cc3)cnc12,-1,-3,-14,/,4,0
Cc1c(N2C(=O)/C(=C/C3CC=CCC3)SC2=S)c(=O)n(-c2ccccc2)n1C (centres undefined),4,2,2,/,/,0
COc1ccc2oc(C(=O)Nc3nccs3)c(C)c2c1,7,-1,50*,32,73,0
COc1ccccc1NC(=O)N1C[C@H]2[C@@H](c3ccccc31)[C@@H](CO)N2C(=O)C1CC1,0,/,/,0,/,0
CC(C)NC(=O)NCC[C@H]1CC[C@@H](NS(=O)(=O)c2ccccc2)[C@H](CO)O1,1,/,/,/,/,-1
C[C@@H]1CN([C@H](C)CO)S(=O)(=O)c2ccc(C#CC3CC3)cc2O[C@@H]1CN(C)S(C)(=O)=O,-2,/,/,5,/,-1
COC(=O)c1ccc(CSc2nnc(-c3c[nH]c4ccccc34)n2C)o1,-1,/,-1,1,0,0
COC(=O)c1c(-c2ccc(OC)cc2)sc2cc3c(cc12)OCO3,2,/,33*,49*,92*,0
Cc1nn(-c2ccc(N3CCCCC3)nn2)c(C)c1CCC(=O)Nc1cc(F)ccc1F,-8,-11,18,63*,75,0
O=C1c2cccc3c([N+](=O)[O-])ccc(c23)C(=O)N1Cc1cccnc1,6,7,10,/,-22,20*
Cc1cccc(N2CC(C(=O)NC3CCCCCC3)CC2=O)c1C (centres undefined),1,-3,368*,17,5,0
CCOC(=O)N1CCN(C(=O)CN(C)S(=O)(=O)c2ccc3c(c2)c(=O)n(C)c(=O)n3C)CC1,42*,-1,-2,/,-12,0
Cc1ccc2c(C)c(C(=O)N(C)C(C)c3ccon3)oc2c1C (centres undefined),-2,-1,?,51*,109*,0
Cc1ccc(-c2cn(-c3ccccc3)c(=S)[nH]2)cc1C,-4,17,38*,?,123*,0
Cc1cccc(C(=O)O/N=C(\N)c2ccc(Cl)cc2)c1,-3,-2,44*,/,27,0
c1ccc2[nH]c(SCC3CCCCO3)nc2c1 (centres undefined),0,3,40*,/,87*,0
CNc1nc(-c2ccc3c(c2)CCN3C(=O)c2cccc(F)c2)cs1,-4,/,13,/,36,0
O=C(CNC(=O)c1ccc(Cl)cc1)NNC(=O)c1ccc(Br)cc1,0,0,55*,-4,5,0
C[C@H]1CN([C@@H](C)CO)C(=O)c2cc(C#Cc3ccncc3)cnc2O[C@H]1CN(C)CC1CCCC1,/,/,/,/,/,0
CC(=O)N1[C@@H](CO)[C@@H](c2ccc(C3=CCCC3)cc2)[C@@H]1CNC(=O)CN(C)C,/,/,/,3,/,0
